# Source: PubChem BioAssay (several laboratories)
# An excerpt weighted towards active compounds, which were near 4.7% of everything screened.
# MrgX1 ag: agonists of human MrgX1 receptor, primary screen, HEK293 cells, Fluo-4 calcium flux | Mas-related G-protein coupled receptor member X1 (Homo sapiens), Q96LB2 | Fluo-4 calcium fluorescence, agonist mode; stronger effect = higher value | B-score at 10 µM | actives 0.44% (n = 310,000) | AID 588627, 2011;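 active = calcium response B-score plate-corrected fluorescence ratio at least 3 library SD, with starting fluorescence B-score inside 5 SD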
# Target sequence (Q96LB2 whole entry, looked up): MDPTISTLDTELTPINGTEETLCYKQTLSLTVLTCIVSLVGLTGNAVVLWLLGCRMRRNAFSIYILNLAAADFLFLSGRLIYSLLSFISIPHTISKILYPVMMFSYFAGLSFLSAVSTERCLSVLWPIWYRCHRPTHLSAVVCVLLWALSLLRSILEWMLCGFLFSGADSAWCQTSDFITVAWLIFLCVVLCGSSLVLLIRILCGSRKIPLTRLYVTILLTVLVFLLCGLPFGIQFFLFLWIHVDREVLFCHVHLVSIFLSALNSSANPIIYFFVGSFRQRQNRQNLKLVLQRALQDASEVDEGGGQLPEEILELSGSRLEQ
#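 Material – MrgX1-expressing HEK293 cells · Input – 15,000 cells seeded per well · Dosing – compound as first of three additions · Times – overnight seeding, then 1 h dark dye loading · Measured by – kinetic Fluo-4 NW fluorescence of intracellular calcium · Read-out – B-scored fluorescence response ratio · Benchmarks – positive and negative control wells on each plate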
# MrgX1 antag: antagonists of human MrgX1 receptor, primary screen, HEK293 cells, Fluo-4 calcium flux; actives 1.3% (n = 310,000); BAM8-22 antagonism; stronger effect = lower value; AID 588676, 2011; B-score at 10 µM;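 active = calcium-response B-score plate-corrected more than 3 library SD below zero, starting fluorescence within 5 deviations, no agonist response on first addition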;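 note: peak minus trough fluorescence over baseline after final BAM8-22 challenge near maximal dose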
# RGS4 pot: RGS4 potentiators or activators, primary screen, cell-based, HEK293 M3R inducible RGS4, calcium flux | carbachol calcium flux Fluo4; stronger effect = lower value | B-score at 10 µM | actives 0.92% (n = 310,000) | AID 463111, 2010;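 active = B-score of the integrated calcium signal more than 4 SD below the library mean, with starting fluorescence not abnormally high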;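 note: negative B-score means reduced calcium response which marks RGS4 activation or potentiation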
#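 Material: Inducible-RGS4 HEK293 cells carrying M3 receptor; also added: carbachol at ECmax as muscarinic agonist stimulus; incubation: compound preincubation 20 min at room temperature before agonist; signal: Fluo4-AM (2 µM) calcium-flux fluorescence, kinetic read; measure: integrated calcium ratio converted to B score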
# KCC2 mod: KCC2 cotransporter modulators, thallium flux, primary screen, cell-based, HEK293 KCC2, FluoZin-2 fluorescence, MLSMR; Solute carrier family 12 member 5 (Homo sapiens), Q9H2X9; KCC2 cells, thallium flux FluoZin-2 fluorescence; B-score of Tl+ flux slope (higher = more flux/activation; lower = inhibition) at 10 µM; actives 2.2% (n = 190,000);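 active = thallium flux slope and its plate-corrected score both differing from the plate sample mean at a set confidence after two filtering rounds, in either direction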;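 note: slope of fluorescence scaled to starting intensity during 10 to 20 s after thallium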
# RGS4 block: RGS4 inhibitors, primary screen, cell-based, HEK293 M3R inducible RGS4, calcium flux. Fluo-4 calcium flux; stronger effect = higher value; triggered by carbachol at its EC20. B-score at 10 µM. Regulator of G-protein signaling 4 (Homo sapiens), P49798. actives 0.45% (n = 310,000);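 active = B-score, a plate-corrected calcium signal, over three deviations above library mean, with baseline fluorescence within five deviations of library mean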;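 note: RGS4 expression induced by doxycycline in cells with stable M3 receptor; B-score is computed from the integrated fluorescence ratio over baseline after carbachol; higher B-score means a larger calcium signal and so more RGS4 inhibition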
# Target sequence (P49798 whole entry, looked up): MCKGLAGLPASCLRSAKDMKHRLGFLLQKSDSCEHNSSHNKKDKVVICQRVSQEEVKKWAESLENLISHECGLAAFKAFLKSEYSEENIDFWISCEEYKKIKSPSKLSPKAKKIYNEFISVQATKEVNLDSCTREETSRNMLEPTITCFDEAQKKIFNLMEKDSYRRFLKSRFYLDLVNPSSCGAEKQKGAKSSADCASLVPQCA
# MrgX1 allo act: positive allosteric modulators of MrgX1, primary screen, HEK293 cells, Fluo-4 calcium flux; actives 0.63% (n = 310,000); FDSS; stronger effect = higher value; B-score at 10 µM; AID 588675, 2011;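 active = plate-corrected calcium response at least 3 library SD above typical, normal starting fluorescence, not activating the receptor alone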;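 note: compound read alongside a low EC10 to EC30 dose of BAM8-22 agonist; peak minus trough fluorescence over baseline measured at the second addition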
# MrgX1 antag conf: MrgX1 receptor antagonists, duplicate retest, confirmation, HEK293 cells, Fluo-4 calcium flux. shares compounds with MrgX1 antag. BAM8-22 calcium flux; stronger effect = lower value. remaining BAM8-22 calcium response % of control (stronger effect = lower value), % at 10 µM. actives 19% (n = 2,300);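 active = remaining agonist calcium response no higher than 100% minus 3 SD of agonist-only control wells, with starting fluorescence near control levels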;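 note: agonist BAM8-22 given at a near maximal EC90 to ECmax level; peak minus minimum fluorescence divided by baseline after agonist addition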
# HEK293 Ca flux: nonspecific calcium signal in parental HEK293, confirmation, counter-screen for MrgX1 antagonist project, parental HEK293 cells, Fluo-4 calcium flux; shares compounds with MrgX1 antag; Fluo-4 calcium fluorescence, FDSS; fluorescence ratio F(max-min)/F0 at 10 µM; actives 2% (n = 4,000);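 active = duplicate-averaged calcium fluorescence ratio at least three times the standard deviation of buffer wells, a nonspecific response in parental cells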
# HEK293 Ca counter: calcium response in parental HEK293 cells, primary screen, counter-screen for MrgX1 allosteric activator project, cell-based, Fluo-4 calcium flux, duplicate. shares compounds with MrgX1 antag. Fluo-4 fluorescence ratio; stronger effect = higher value. fluorescence ratio F(max-min)/F0 at 10 µM. actives 0.4% (n = 4,000);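 active = calcium fluorescence ratio, averaged over duplicates, at least 3 SD of the buffer-well ratio, meaning a nonspecific response in receptor-free cells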;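 note: untransfected parental HEK293 lacking MrgX1 used as counterscreen for MrgX1 allosteric activators; fluorescence change taken during the second addition on a kinetic imager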
# HEK293 Ca cntr2: calcium response in parental HEK293 cells, primary screen, counter-screen for MrgX1 agonist project, cell-based, Fluo-4 calcium flux, duplicate, agonist mode; shares compounds with MrgX1 antag; Fluo-4 calcium fluorescence (FDSS); stronger effect = higher value; fluorescence ratio F(max-min)/F0 at 10 µM; actives 8.7% (n = 4,000);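 active = calcium fluorescence ratio at least three times the spread of buffer wells, meaning a non-specific response in parental cells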
# * marks the source's active call; other numbers are inactive results; i = inactive; · = not tested or not shown; ! = repeats disagree.
SMILES,MrgX1 ag,MrgX1 antag,RGS4 pot,KCC2 mod,RGS4 block,MrgX1 allo act,MrgX1 antag conf,HEK293 Ca flux,HEK293 Ca counter,HEK293 Ca cntr2
CCOc1cc2c(cc1OCC)-n1cccc1C(c1cccc(F)c1)NC2 (stereo unspecified),i,i,i,·,i,i,·,·,·,·
CC1CN=C(NCCc2ccccc2)S1 (stereo unspecified),i,i,i,0.62,i,i,·,·,·,·
Cc1ccc(C)c(OCc2cc(C(=O)N3C[C@H]4C[C@@H](C3)c3cccc(=O)n3C4)no2)c1,i,i,i,·,i,i,·,·,·,·
COc1cccc(-n2c(/C=C/c3ccc(O)c(O)c3)nc3ccccc3c2=O)c1,i,-5.7*,i,-1.1,i,i,i,i,i,i
O=C(N/N=C/c1c(O)n(-c2cccc3ccccc23)c(=O)[nH]c1=O)c1ccncc1,i,i,i,0.01,i,i,·,·,·,·
COC(=O)C1=C(c2ccc(S(C)(=O)=O)cc2)C[C@@H]2CC[C@H]1N2C(=O)NCCO,i,i,i,·,i,i,·,·,·,·
COCCNC(=O)CN1C(=O)CN=C(c2ccccc2)c2ccccc21,i,i,i,1.4,i,i,·,·,·,·
Cc1ccc(C)c(NC(=O)CCNC(=O)N2C[C@H]3C[C@@H](C2)c2cccc(=O)n2C3)c1,i,i,i,·,i,i,·,·,·,·
CCOc1ccc(-c2cc(C)[n+](CCc3ccc(OC)c(OC)c3)c(-c3ccc(OCC)cc3)c2)cc1,i,-13*,-9.9*,·,i,i,70%*,i,i,i
CCN1C[C@]2(CO)CC[C@H](OC)[C@@]34C5C[C@H]6[C@H](OC)C5[C@](O)(C[C@H]6OC)[C@@](O)(C(OC)C23)[C@@H]14 (stereo partly specified),i,-4.6*,i,·,i,i,i,i,i,i
CC(C)CCn1c(=O)c(C(=O)NCc2ccc3c(c2)OCO3)c(O)c2ccccc21,i,-7.7*,i,·,i,i,i,i,i,i
N=C1C(c2ccccc2)=C(O)CN1Cc1ccco1,i,-5.7*,i,1.8,i,i,i,i,i,i
ClC1C(Cl)C(Cl)C(Cl)C(Cl)C1Cl (stereo unspecified),i,-6.9*!,·,·,·,i,i,i,i,i
O=C1OC(c2ccc(Br)cc2)=N/C1=C\N1CC2CC(C1)c1cccc(=O)n1C2 (stereo unspecified),i,i,i,-0.41,i,i,·,·,·,·
Cc1sc2ncnc(N3CCC(C(=O)Nc4ccc(C#N)c(Cl)c4)CC3)c2c1C,i,-5.8*,i,·,i,i,i,i,i,i
CCC(=NCC1CCCO1)c1c(O)n(-c2ccc(OC)cc2)c(=O)[nH]c1=O (stereo unspecified),i,i,i,0.54,i,i,·,·,·,·
COc1ccc(C2=NS(=O)(=O)N(C)C(C(=O)N3CCC4(CC3)OCCO4)=C2)cc1OC,i,i,i,·,i,i,·,·,·,·
CCCCn1c(O)c(C(C)=NCc2cc(OC)cc(OC)c2)c(=O)[nH]c1=O,i,-6.8*,i,0.34,i,i,i,i,i,i
O=[N+]([O-])c1ccc(NC2CCCC2)c2ccncc12,i,i,i,·,i,i,·,·,·,·
CCOC(=O)C(NC(=O)C(Cc1ccc(N(CCCl)CCCl)cc1)NC(C)=O)C(C)C (stereo unspecified),i,i,i,0.3,i,i,·,·,·,·
Nc1c(C(=O)NCc2ccco2)c2nc3ccccc3nc2n1Cc1ccccc1,i,i,i,-0.69,i,i,·,·,·,·
Cc1c(C(c2ccc(Cl)cc2Cl)c2c(O)c3ccccc3oc2=O)c(=O)n(-c2ccccc2)n1C (stereo unspecified),i,i,i,-2.5,i,14*,·,·,·,·
CC(C)CC1C(C#N)=C(N)Oc2c1c(=O)oc1ccccc21 (stereo unspecified),i,-6.3*,i,0.61,i,i,i,i,i,i
CCOc1cccc(CNC2CN3CCC2CC3)c1 (stereo unspecified),i,i,i,·,i,i,·,·,·,·
Cc1c(C=O)c2ccccc2n1Cc1ccccc1F,i,-11*,i,0.36,i,i,i,i,i,i
Cc1ccc2c(c1)C(c1ccccc1)=NCC(=O)N2C,i,i,i,·,i,i,·,·,·,·
COC(=O)C1=C(c2ccc(S(C)(=O)=O)cc2)C[C@@H]2CC[C@H]1N2C(=O)NCC1CC1,i,-9.4*,i,·,i,i,i,i,i,i
Cc1c(C(=O)N2CCC3(CC2)OCCO3)oc2ccc(S(=O)(=O)N3CCOCC3)cc12,i,-4.5*,i,-0.73,i,i,i,i,i,i
